Laboratory results taken from ChEMBL document CHEMBL1165965, “Synthesis and structure-activity relationships of 1,2,3,4-tetrahydropyrido[2,3-b]pyrazines as potent and selective inhibitors of the anaplastic lymphoma kinase” (Bioorg Med Chem, 2010).

What was measured:
[1] = tested on: Phosphatidylinositol 4,5-bisphosphate 3-kinase catalytic subunit alpha isoform (Homo sapiens), P42336 [E542K]; assay: Inhibition of PIK3CA E542K mutant at 1 uM
[2] = biological target: T1, Mitogen-activated protein kinase kinase kinase 7 (Homo sapiens) (UniProt O43318); assay: Inhibition of TAK1 at 1 uM
T1 sequence (whole entry): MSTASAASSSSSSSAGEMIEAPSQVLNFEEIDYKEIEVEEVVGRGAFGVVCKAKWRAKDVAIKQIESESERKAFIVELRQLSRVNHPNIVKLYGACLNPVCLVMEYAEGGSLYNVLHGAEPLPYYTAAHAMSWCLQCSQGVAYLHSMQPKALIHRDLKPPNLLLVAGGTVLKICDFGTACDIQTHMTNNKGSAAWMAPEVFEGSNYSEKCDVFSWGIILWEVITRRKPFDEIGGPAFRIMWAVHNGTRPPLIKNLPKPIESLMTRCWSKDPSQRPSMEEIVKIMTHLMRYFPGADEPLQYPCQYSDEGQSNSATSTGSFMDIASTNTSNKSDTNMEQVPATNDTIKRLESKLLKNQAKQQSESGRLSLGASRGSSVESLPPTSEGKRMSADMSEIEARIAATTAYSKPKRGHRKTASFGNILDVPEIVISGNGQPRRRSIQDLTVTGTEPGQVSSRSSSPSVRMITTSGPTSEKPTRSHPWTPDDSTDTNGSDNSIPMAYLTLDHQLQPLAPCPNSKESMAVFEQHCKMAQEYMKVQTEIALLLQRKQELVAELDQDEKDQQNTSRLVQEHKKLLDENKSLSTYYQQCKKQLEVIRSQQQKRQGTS

[3] = biological target: T2, Ephrin type-A receptor 3 (Homo sapiens) (UniProt P29320); assay: Inhibition of EPHA3 at 1 uM
T2 sequence (whole entry): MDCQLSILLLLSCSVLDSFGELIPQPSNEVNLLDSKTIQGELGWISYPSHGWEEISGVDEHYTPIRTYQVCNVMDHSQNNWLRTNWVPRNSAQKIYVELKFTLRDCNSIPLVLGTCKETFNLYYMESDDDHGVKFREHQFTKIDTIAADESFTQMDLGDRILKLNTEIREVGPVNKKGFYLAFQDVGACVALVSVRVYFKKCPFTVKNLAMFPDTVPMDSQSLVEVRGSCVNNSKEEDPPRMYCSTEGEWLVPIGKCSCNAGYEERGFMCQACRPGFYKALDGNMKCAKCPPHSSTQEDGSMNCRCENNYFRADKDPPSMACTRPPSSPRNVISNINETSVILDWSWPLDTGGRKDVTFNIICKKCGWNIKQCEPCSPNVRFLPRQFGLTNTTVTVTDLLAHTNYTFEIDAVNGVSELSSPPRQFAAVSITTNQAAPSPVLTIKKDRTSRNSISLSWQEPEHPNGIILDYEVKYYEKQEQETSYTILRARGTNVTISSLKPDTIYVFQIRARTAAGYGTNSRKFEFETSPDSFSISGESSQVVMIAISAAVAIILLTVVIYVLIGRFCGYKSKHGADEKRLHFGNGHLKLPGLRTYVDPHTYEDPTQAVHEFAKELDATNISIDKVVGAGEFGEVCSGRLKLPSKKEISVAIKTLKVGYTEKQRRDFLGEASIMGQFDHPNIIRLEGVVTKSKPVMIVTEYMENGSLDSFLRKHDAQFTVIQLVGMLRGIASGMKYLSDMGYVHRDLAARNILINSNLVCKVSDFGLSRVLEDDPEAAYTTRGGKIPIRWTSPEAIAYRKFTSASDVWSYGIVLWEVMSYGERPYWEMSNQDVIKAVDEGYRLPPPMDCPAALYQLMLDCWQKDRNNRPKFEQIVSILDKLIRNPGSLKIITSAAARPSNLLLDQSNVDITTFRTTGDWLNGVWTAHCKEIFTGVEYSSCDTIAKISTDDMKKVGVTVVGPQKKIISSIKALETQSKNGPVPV
Procedure, shortened: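 Single-concentration screen using Ambit Bioscience KINOMEscan technology across a panel of 250–400 kinases. Per-kinase inhibition from this screen was summarized as S(90), the fraction of kinases inhibited by more than 90%.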

[4] = biological target: Fibroblast growth factor receptor 3 (Homo sapiens) (UniProt P22607); assay: Inhibition of FGFR3 at 1 uM
Procedure, shortened: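 Single-concentration screen on the Ambit KINOMEscan platform, run against a panel of 250–400 kinases. Per-kinase inhibition was also summarized as S(90), the fraction of kinases inhibited by more than 90%.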

Sequence of Phosphatidylinositol 4,5-bisphosphate 3-kinase catalytic subunit alpha isoform (Homo sapiens), P42336 [E542K] (P42336 whole entry E542K, canonical isoform): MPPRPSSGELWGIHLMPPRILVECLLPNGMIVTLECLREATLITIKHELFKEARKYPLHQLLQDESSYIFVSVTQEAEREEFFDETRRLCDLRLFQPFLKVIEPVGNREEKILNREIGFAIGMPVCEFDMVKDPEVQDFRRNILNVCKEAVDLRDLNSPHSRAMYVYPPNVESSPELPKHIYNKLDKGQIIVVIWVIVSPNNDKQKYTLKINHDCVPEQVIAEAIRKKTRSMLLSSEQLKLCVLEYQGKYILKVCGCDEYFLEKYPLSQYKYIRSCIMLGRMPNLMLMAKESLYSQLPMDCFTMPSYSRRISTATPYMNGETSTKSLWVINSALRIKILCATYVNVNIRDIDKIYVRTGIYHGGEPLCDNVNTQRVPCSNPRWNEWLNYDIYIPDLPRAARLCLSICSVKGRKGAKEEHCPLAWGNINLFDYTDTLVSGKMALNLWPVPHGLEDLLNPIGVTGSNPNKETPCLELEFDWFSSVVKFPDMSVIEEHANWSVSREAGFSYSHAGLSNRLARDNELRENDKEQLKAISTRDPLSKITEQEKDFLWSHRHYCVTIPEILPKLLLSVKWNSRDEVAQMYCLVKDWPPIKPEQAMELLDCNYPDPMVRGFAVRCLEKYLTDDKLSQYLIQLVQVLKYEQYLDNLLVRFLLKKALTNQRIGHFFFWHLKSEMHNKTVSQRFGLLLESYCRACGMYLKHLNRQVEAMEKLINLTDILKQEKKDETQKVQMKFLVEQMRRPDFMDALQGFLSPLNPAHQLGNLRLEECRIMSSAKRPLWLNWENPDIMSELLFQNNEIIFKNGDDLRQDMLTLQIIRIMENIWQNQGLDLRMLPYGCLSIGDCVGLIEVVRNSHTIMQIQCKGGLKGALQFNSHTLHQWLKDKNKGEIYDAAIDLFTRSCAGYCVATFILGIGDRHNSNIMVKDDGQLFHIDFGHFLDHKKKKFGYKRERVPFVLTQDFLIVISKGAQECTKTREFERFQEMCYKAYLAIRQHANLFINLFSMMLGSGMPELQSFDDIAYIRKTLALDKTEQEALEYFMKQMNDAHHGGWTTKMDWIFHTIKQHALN
Sequence of Fibroblast growth factor receptor 3 (Homo sapiens) (P22607 23-806 limits assumed): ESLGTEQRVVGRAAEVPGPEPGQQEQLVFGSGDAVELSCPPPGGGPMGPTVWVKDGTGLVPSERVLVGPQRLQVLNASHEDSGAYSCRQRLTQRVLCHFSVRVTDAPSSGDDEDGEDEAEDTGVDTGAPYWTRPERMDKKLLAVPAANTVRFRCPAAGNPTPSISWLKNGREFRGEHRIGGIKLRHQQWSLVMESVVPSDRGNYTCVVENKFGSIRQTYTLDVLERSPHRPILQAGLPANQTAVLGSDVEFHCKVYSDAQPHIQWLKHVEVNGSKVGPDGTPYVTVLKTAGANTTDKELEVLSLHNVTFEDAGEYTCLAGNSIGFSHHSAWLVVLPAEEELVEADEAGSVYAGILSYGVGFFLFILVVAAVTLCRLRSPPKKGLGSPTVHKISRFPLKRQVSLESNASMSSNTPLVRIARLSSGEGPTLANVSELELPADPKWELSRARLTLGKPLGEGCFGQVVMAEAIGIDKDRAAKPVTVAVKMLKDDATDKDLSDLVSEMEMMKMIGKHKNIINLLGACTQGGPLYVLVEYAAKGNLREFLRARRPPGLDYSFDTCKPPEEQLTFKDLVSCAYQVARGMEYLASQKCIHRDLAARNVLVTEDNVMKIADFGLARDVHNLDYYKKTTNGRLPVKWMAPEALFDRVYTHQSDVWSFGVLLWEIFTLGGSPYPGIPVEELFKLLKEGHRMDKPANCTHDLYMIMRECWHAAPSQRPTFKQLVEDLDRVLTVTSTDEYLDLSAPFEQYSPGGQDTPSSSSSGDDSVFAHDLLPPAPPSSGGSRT

| inhibition [1] [%] | inhibition [2] [%] | inhibition [3] [%] | inhibition [4] [%] | SMILES |
| --- | --- | --- | --- | --- |
| < 50 | < 50 | < 50 | < 50 | CN1CCN(c2ccc(-c3cnc4c(c3)N(Cc3cc(Cl)ccc3C(F)(F)F)CCN4)cn2)CC1 |
|  |  | < 50 | < 50 | O=C(O)c1ccc(-c2cnc3c(c2)N(Cc2cc(Cl)ccc2C(F)(F)F)CCN3)cc1 |
|  |  | < 50 | < 50 | O=C(c1ccc(-c2cnc3c(c2)N(Cc2cc(Cl)ccc2C(F)(F)F)CCN3)cc1)N1CCC(N2CCCC2)CC1 |
|  |  | < 50 | < 50 | COC1CCN(C(=O)c2ccc(-c3cnc4c(c3)N(Cc3cc(Cl)ccc3C(F)(F)F)CCN4)cc2)CC1 |
| < 50 | < 50 | < 50 | < 50 | FC(F)(F)c1ccc(Cl)cc1CN1CCNc2ncc(-c3ccnc(N4CCNCC4)c3)cc21 |
| < 50 | < 50 | < 50 | < 50 | CC(=O)N1CCN(c2cc(-c3cnc4c(c3)N(Cc3cc(Cl)ccc3C(F)(F)F)CCN4)ccn2)CC1 |
| < 50 | < 50 | < 50 | < 50 | CN1CCN(c2ccc(-c3cnc4c(c3)N(Cc3cc(F)ccc3F)CCN4)cn2)CC1 |
| < 50 | < 50 | < 50 | < 50 | CN1CCN(c2ccc(-c3cnc4c(c3)N(Cc3c(F)ccc(F)c3Cl)CCN4)cn2)CC1 |
|  |  | < 50 | < 50 | O=C(c1ccc(-c2cnc3c(c2)N(Cc2cc(Cl)ccc2C(F)(F)F)CCN3)cc1)N1CCCCC1 |
| < 50 | < 50 | < 50 | < 50 | CN1CCN(c2ccc(-c3cnc4c(c3)N(Cc3cc(Cl)ccc3Cl)CCN4)cn2)CC1 |
